Sampled rows, rich in hits. Any-hit rate of the full collection: about 3.5%.
RGS4 pot – RGS4 potentiators or activators, primary screen, cell-based, HEK293 M3R inducible RGS4, calcium flux; carbachol calcium flux Fluo4; stronger effect = lower value; B-score at 10 µM; hit rate 0.92% among 310,000; AID 463111, 2010;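 active = B-score of the integrated calcium signal more than 4 SD below the library mean, with starting fluorescence not abnormally high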;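 also: negative B-score means reduced calcium response which marks RGS4 activation or potentiation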
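test system = HEK293 cells with stable M3R and inducible RGS4 | schedule = recording 10 s baseline at 1 Hz, 100 s post-agonist | technique = Fluo4-AM (2 µM) calcium-flux fluorescence, kinetic read | measure = Agonist-evoked peak-minus-minimum fluorescence over baseline, integrated ratio, B score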
RGS4 block – RGS4 inhibitors, primary screen, cell-based, HEK293 M3R inducible RGS4, calcium flux; B-score at 10 µM; Fluo-4 calcium flux; stronger effect = higher value; triggered by carbachol at its EC20; hit rate 0.45% among 310,000; AID 463165, 2010; Regulator of G-protein signaling 4 (Homo sapiens), P49798;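 active = B-score, a plate-corrected calcium signal, over three deviations above library mean, with baseline fluorescence within five deviations of library mean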;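 also: RGS4 expression induced by doxycycline in cells with stable M3 receptor; B-score is computed from the integrated fluorescence ratio over baseline after carbachol; higher B-score means a larger calcium signal and so more RGS4 inhibition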
Target sequence (P49798 whole entry, looked up): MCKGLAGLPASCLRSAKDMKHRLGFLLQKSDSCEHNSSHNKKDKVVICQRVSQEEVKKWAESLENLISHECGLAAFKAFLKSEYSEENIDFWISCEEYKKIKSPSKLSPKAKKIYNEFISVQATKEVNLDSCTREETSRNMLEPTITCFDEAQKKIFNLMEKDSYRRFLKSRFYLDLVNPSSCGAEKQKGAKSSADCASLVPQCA
MrgX1 ag – agonists of human MrgX1 receptor, primary screen, HEK293 cells, Fluo-4 calcium flux. Fluo-4 calcium fluorescence, agonist mode; stronger effect = higher value. B-score at 10 µM. hit rate 0.44% among 310,000. AID 588627, 2011;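 active = calcium response B-score plate-corrected fluorescence ratio at least 3 library SD, with starting fluorescence B-score inside 5 SD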
Target sequence (Q96LB2 whole entry, looked up): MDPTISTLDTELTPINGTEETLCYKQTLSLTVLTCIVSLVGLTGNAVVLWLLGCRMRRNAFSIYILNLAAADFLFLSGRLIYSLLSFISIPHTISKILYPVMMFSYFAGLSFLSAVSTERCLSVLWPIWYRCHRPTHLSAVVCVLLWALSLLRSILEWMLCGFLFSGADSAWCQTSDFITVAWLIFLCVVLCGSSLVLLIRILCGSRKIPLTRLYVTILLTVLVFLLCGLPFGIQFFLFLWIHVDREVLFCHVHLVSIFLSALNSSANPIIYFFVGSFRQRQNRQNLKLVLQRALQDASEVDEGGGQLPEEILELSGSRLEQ
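Assay system: stable human MrgX1 HEK293 cell line. Quantity: 15,000 cells per well. Schedule: cells plated overnight, dye loaded 0.5 h 37 °C, 0.5 h room temperature. Detection: Fluo-4 NW calcium-flux fluorescence, kinetic read. Read-out basis: peak-minus-minimum fluorescence over baseline, converted to B scores. Control set: positive and negative control wells on each plate.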
MrgX1 allo act – positive allosteric modulators of MrgX1, primary screen, HEK293 cells, Fluo-4 calcium flux; Mas-related G-protein coupled receptor member X1 (Homo sapiens), Q96LB2; FDSS; stronger effect = higher value; B-score at 10 µM; hit rate 0.63% among 310,000; AID 588675, 2011;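 active = plate-corrected calcium response at least 3 library SD above typical, normal starting fluorescence, not activating the receptor alone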;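 also: compound read alongside a low EC10 to EC30 dose of BAM8-22 agonist; peak minus trough fluorescence over baseline measured at the second addition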
MrgX1 antag – antagonists of human MrgX1 receptor, primary screen, HEK293 cells, Fluo-4 calcium flux. B-score at 10 µM. hit rate 1.3% among 310,000. BAM8-22 antagonism; stronger effect = lower value;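 active = calcium-response B-score plate-corrected more than 3 library SD below zero, starting fluorescence within 5 deviations, no agonist response on first addition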;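 also: peak minus trough fluorescence over baseline after final BAM8-22 challenge near maximal dose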
Numbers without * were called inactive.

Screening Cc1cc(C)c(C(=O)NCC(=O)c2ccccc2)c(C)c1 returned RGS4 pot inactive, RGS4 block inactive, MrgX1 ag inactive, MrgX1 allo act inactive and MrgX1 antag inactive.
COC(=O)c1ccc(-c2sc3nc(N4CCOCC4)c4c(c3c2N)CCCC4)o1 was read as RGS4 pot -8.8*, RGS4 block inactive, MrgX1 ag inactive, MrgX1 allo act 17* and MrgX1 antag inactive.
For Cc1ccc(-c2nc(C#N)c(N3CCC(C(N)=O)CC3)o2)cc1 the results were RGS4 pot inactive, RGS4 block inactive, MrgX1 ag inactive, MrgX1 allo act inactive and MrgX1 antag inactive.
For CCN(CC)CCOc1ncnc2c1oc1ccccc12 the results were RGS4 pot inactive, RGS4 block inactive, MrgX1 ag inactive, MrgX1 allo act inactive and MrgX1 antag inactive.
For CC(Oc1cccc(Cl)c1)C(=O)Nc1cc(Cl)ccc1N1CCOCC1 (configuration not stated) the results were RGS4 pot inactive, RGS4 block inactive, MrgX1 ag inactive, MrgX1 allo act inactive and MrgX1 antag inactive.
Screening Cc1ccc2nc(/C(C#N)=C/c3ccc(-c4ccccc4C(=O)O)o3)[nH]c2c1 returned RGS4 pot inactive, RGS4 block inactive, MrgX1 ag 33*, MrgX1 allo act inactive and MrgX1 antag inactive.
`CCN(CC)CCCN=Cc1c(-c2ccccc2)[nH]n(-c2nc3ccccc3s2)c1=O` gave RGS4 pot inactive, RGS4 block inactive, MrgX1 ag inactive, MrgX1 allo act inactive and MrgX1 antag inactive.
CCOC(=O)c1c(NC(C)=O)sc2c(OCC(O)CN(CC)CC)c(Br)ccc12 (configuration not stated) was read as RGS4 pot -7.6*, RGS4 block inactive, MrgX1 ag inactive, MrgX1 allo act inactive and MrgX1 antag inactive.
`CCN(CC)S(=O)(=O)c1ccc(Cl)c(C(=O)Oc2cccc(-c3cnc4ccccc4n3)c2)c1` gave RGS4 pot -7.1*, RGS4 block inactive, MrgX1 ag inactive, MrgX1 allo act inactive and MrgX1 antag inactive.
CCOc1c(OC)ccc2c3c(c(=O)oc12)CCCC3 was read as RGS4 pot inactive, RGS4 block inactive, MrgX1 ag inactive, MrgX1 allo act inactive and MrgX1 antag inactive.
Cc1cccc(NC(=O)CCNC(=O)c2ccc(Br)cc2)c1C was read as RGS4 pot inactive, RGS4 block inactive, MrgX1 ag inactive, MrgX1 allo act inactive and MrgX1 antag inactive.
Screening COc1ccccc1NC(=S)N(Cc1ccccc1)Cc1cccnc1 returned RGS4 pot inactive, RGS4 block inactive, MrgX1 ag inactive, MrgX1 allo act inactive and MrgX1 antag inactive.
`CC(C)(C)c1ccc(/C=C/C(=O)Nc2nncs2)cc1` gave RGS4 pot inactive, RGS4 block inactive, MrgX1 ag inactive, MrgX1 allo act inactive and MrgX1 antag -4.8*.
Screening OCC1(Cc2ccccc2C(F)(F)F)CCN(Cc2ccccc2)CC1 returned RGS4 pot inactive, RGS4 block inactive, MrgX1 ag inactive, MrgX1 allo act inactive and MrgX1 antag inactive.
Screening CCn1c(CC(=O)Nc2ccc(C)cc2)nnc1SCC(=O)NCCc1ccccc1 returned RGS4 pot inactive, RGS4 block inactive, MrgX1 ag inactive, MrgX1 allo act inactive and MrgX1 antag -5.5*.
`O=C(CC1Sc2ccccc2NC1=O)Nc1cccnc1` (configuration not stated) gave RGS4 pot inactive, RGS4 block inactive, MrgX1 ag inactive, MrgX1 allo act inactive and MrgX1 antag inactive.
For NS(=O)(=O)c1cccc(NC(=O)C(Cc2ccccc2)NC(=O)c2ccccc2)c1 (configuration not stated) the results were RGS4 pot inactive, RGS4 block inactive, MrgX1 ag inactive, MrgX1 allo act inactive and MrgX1 antag inactive.
Screening Cc1ccc(C(NC(=O)N2CCCC2)C(Cl)Cl)cc1F (configuration not stated) returned RGS4 pot inactive, RGS4 block inactive, MrgX1 ag inactive, MrgX1 allo act inactive and MrgX1 antag -4.8*.
`Cc1ccc(-c2nc(Nc3cccc(C)c3)sc2CC(=O)O)cc1` gave RGS4 pot inactive, RGS4 block inactive, MrgX1 ag inactive, MrgX1 allo act inactive and MrgX1 antag inactive.
Screening Cc1cc(NC(=O)c2c(Cl)c(C)nn2C)no1 returned RGS4 pot inactive, RGS4 block inactive, MrgX1 ag inactive, MrgX1 allo act inactive and MrgX1 antag inactive.
CC(NC(=O)CCCc1ccccc1)c1ccncc1 (configuration not stated) was read as RGS4 pot inactive, RGS4 block inactive, MrgX1 ag inactive, MrgX1 allo act inactive and MrgX1 antag inactive.
`COc1ccc(OC)c(-n2c(SCC(=O)Nc3cccc(S(N)(=O)=O)c3)nc3ccccc3c2=O)c1` gave RGS4 pot inactive, RGS4 block inactive, MrgX1 ag inactive, MrgX1 allo act inactive and MrgX1 antag inactive.
Screening COC1=C(c2ccccc2)C(=O)c2ccccc2C1=O returned RGS4 pot inactive, RGS4 block inactive, MrgX1 ag inactive, MrgX1 allo act 7.2* and MrgX1 antag inactive.
Cc1cccc(C(=O)OC(C)C(=O)NC(=O)NC2CCCCC2)c1O (configuration not stated) was read as RGS4 pot inactive, RGS4 block inactive, MrgX1 ag inactive, MrgX1 allo act inactive and MrgX1 antag inactive.
CCOC(=O)C1CCN(S(=O)(=O)c2ccc3c(c2)CCCN3C(C)=O)CC1 was read as RGS4 pot inactive, RGS4 block inactive, MrgX1 ag inactive, MrgX1 allo act inactive and MrgX1 antag inactive.
For Cc1c(CCC(=O)NCCCn2ccnc2)c(=O)oc2cc3occ(C(C)(C)C)c3cc12 the results were RGS4 pot -7.3*, RGS4 block inactive, MrgX1 ag inactive, MrgX1 allo act inactive and MrgX1 antag inactive.
`NC(=O)c1nsc(C(=O)N(Cc2cccnc2)C(C(=O)NCc2ccc(F)cc2)c2ccc(O)cc2)c1N` (configuration not stated) gave RGS4 pot inactive, RGS4 block inactive, MrgX1 ag inactive, MrgX1 allo act inactive and MrgX1 antag inactive.
`CC(=O)N1N=C(c2ccccc2)CC1c1cn(Cc2ccccc2)c2ccccc12` (configuration not stated) gave RGS4 pot inactive, RGS4 block inactive, MrgX1 ag inactive, MrgX1 allo act inactive and MrgX1 antag -4.6*.
`CCCCc1nc2ccccc2c(=O)n1NC(=O)c1c(O)c2ccccc2n(C)c1=O` gave RGS4 pot inactive, RGS4 block inactive, MrgX1 ag inactive, MrgX1 allo act inactive and MrgX1 antag -5.8*.
Screening CC(=O)/C(=N/Nc1ccc(Br)cc1)N1CCCc2ccccc21 returned RGS4 pot -7.7*, RGS4 block inactive, MrgX1 ag inactive, MrgX1 allo act inactive and MrgX1 antag inactive.
